These results are taken from ChEMBL document CHEMBL1141044, “Synthesis and antipicornavirus activity of (R)- and (S)-1-[5-(4'-chlorobiphenyl-4-yloxy)-3-methylpentyl]-3-pyridin-4-yl-imidazolidin-2-one” (Bioorg Med Chem Lett, 2005).

Test [1] concerns Enterovirus A71. Briefly: Inhibitory activity against Human enterovirus 71 strain 4643 using plaque reduction assay. It counts as functional, organism-based. The note with it: Enterovirus A. An outline of the steps:
(§1)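 EV71 strain 4643 titrated by plaque reduction in human rhabdomyosarcoma (RD) cells. Values are means of triplicate wells, and each experiment was run at least twice.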
For orientation: Plaques are areas of infected cells; plaque reduction assays count them against a control.

Test [2] is described as follows: Cytotoxicity against Human rhabdomyosarcoma cells using plaque reduction assay. It counts as functional. In short, it runs like this:
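Cytotoxicity was measured in human rhabdomyosarcoma (RD) cells. Values are means of triplicate wells from experiments done at least twice.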

The test system of test [3] is Enterovirus A71. Briefly: Inhibitory activity against human enterovirus 71 strain 4643 using plaque reduction assay. It counts as functional, organism-based. The note with it: Enterovirus A. An outline of the steps: as §1
In test [4] the test system is Enterovirus A71. Briefly: Inhibitory activity against Human Enterovirus 71 (1743) B using plaque reduction assay. It counts as functional, organism-based. To be noted: Enterovirus A. In short, it runs like this: (§2)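 Panel screen by plaque reduction against representative human enteroviruses and rhinoviruses. Each value is a mean of triplicate wells, with all experiments performed at least twice.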

Test [5] relates to Enterovirus A71. Briefly: Inhibitory activity against Human Enterovirus 71 (2086) C using plaque reduction assay. It counts as functional, organism-based. To be noted: Enterovirus A. In short, it runs like this:
as §2

In test [6] the test system is Enterovirus A71. Briefly: Inhibitory activity against Human Enterovirus 71 (2231) C using plaque reduction assay. It counts as functional, organism-based. To be noted: Enterovirus A. An outline of the steps:
as §2

The test system of test [7] is Enterovirus A71. Briefly: Inhibitory activity against Human Enterovirus 71 (4643) C using plaque reduction assay. It counts as functional, organism-based. To be noted: Enterovirus A. In short, it runs like this:
as §2

The test system of test [8] is Enterovirus A71. Briefly: Inhibitory activity against Human Enterovirus 71 (BrCr) A using plaque reduction assay. It counts as functional, organism-based. An outline of the steps: as §2
A further test deals with rhinovirus A2. Briefly: Inhibitory activity against Human rhinovirus 2 using plaque reduction assay. It counts as functional, organism-based, Human rhinovirus sp. To be noted: Rhinovirus A. In short, it runs like this:
as §2

The next test has as its system rhinovirus B14. Briefly: Inhibitory activity against Human rhinovirus 14 using plaque reduction assay. The note with it: Rhinovirus B. It counts as functional, organism-based, Human rhinovirus sp. In short, it runs like this:
as §2

In a further test the test system is Echovirus. Briefly: Inhibitory activity against Echovirus 29 using plaque reduction assay. It counts as functional, organism-based. An outline of the steps:
as §2

For test [9], the system named is Coxsackievirus. Briefly: Inhibitory activity against Coxsackievirus A9 using plaque reduction assay. It counts as functional, organism-based. An outline of the steps: as §2
The test system of test [10] is Coxsackievirus. Briefly: Inhibitory activity against Coxsackievirus B1 using plaque reduction assay. It counts as functional, organism-based. An outline of the steps:
as §2

Test [11] deals with Coxsackievirus. Briefly: Inhibitory activity against Coxsackievirus B2 using plaque reduction assay. It counts as functional, organism-based. An outline of the steps: as §2
Test [12] concerns Coxsackievirus. Briefly: Inhibitory activity against Coxsackievirus B3 using plaque reduction assay. It counts as functional, organism-based. In short, it runs like this: as §2
The test system of test [13] is Coxsackievirus. Briefly: Inhibitory activity against Coxsackievirus B4 using plaque reduction assay. It counts as functional, organism-based. In short, it runs like this:
as §2

The test system of test [14] is Coxsackievirus. Briefly: Inhibitory activity against Coxsackievirus B5 using plaque reduction assay. It counts as functional, organism-based. An outline of the steps:
as §2

The test system of test [15] is Coxsackievirus. Briefly: Inhibitory activity against Coxsackievirus B6 using plaque reduction assay. It counts as functional, organism-based. In short, it runs like this:
as §2

Test [16] concerns Coxsackievirus. Briefly: Inhibitory activity against Coxsackievirus A16 using plaque reduction assay. It counts as functional, organism-based. In short, it runs like this: as §2
The test system of test [17] is Coxsackievirus. Briefly: Inhibitory activity against Coxsackievirus A24 using plaque reduction assay. It counts as functional, organism-based. An outline of the steps:
as §2

The test system of a further test is Enterovirus D68. Briefly: Inhibitory activity against Human Enterovirus 68 using plaque reduction assay. The note with it: Enterovirus D.
The test system of another test is Enterovirus. Briefly: Inhibitory activity against Enterovirus 68 using plaque reduction assay. It counts as functional, organism-based. An outline of the steps:
as §2

Test [18] relates to Coxsackievirus. Briefly: Inhibitory activity against Coxsackievirus A10 using plaque reduction assay. It counts as functional, organism-based. An outline of the steps: as §2
For test [19], the system named is Enterovirus A71. Briefly: Inhibitory activity against human Enterovirus 71 (1743) B using plaque reduction assay. It counts as functional, organism-based. The note with it: Enterovirus A. An outline of the steps: as §2
For test [20], the system named is Enterovirus A71. Briefly: Inhibitory activity against human Enterovirus 71 (2086) C using plaque reduction assay. It counts as functional, organism-based. To be noted: Enterovirus A. In short, it runs like this:
as §2

Test [21] deals with Enterovirus A71. Briefly: Inhibitory activity against human Enterovirus 71 (2231) C using plaque reduction assay. It counts as functional, organism-based. The note with it: Enterovirus A. In short, it runs like this: as §2
Test [22] deals with Enterovirus A71. Briefly: Inhibitory activity against human Enterovirus 71 (4643) C using plaque reduction assay. It counts as functional, organism-based. To be noted: Enterovirus A. In short, it runs like this:
as §2

Test [23] has as its system Enterovirus A71. Briefly: Inhibitory activity against human Enterovirus 71 (BrCr) A using plaque reduction assay. It counts as functional, organism-based. In short, it runs like this:
as §2

As a reminder, the IC50 is the concentration at which inhibition is half-maximal. By CC50 is commonly meant the concentration giving 50% cytotoxicity. For `CC(C)(CCOc1ccc(-c2ccc(Cl)cc2)cc1)CCN1CCN(c2ccncc2)C1=O`, in the test with Enterovirus A71 [1], the IC50 was 0.04 µM. In [2], this compound returned a cytotoxic concentration (CC50) above 25 µM.
On to `C[C@H](CCOc1ccc(-c2ccc(Cl)cc2)cc1)CCN1CCN(c2ccncc2)C1=O`, for which the IC50 came out at 0.003 µM with Enterovirus A71 [1]; 0.003 µM in the test on Enterovirus A71 [3]; 0.026 µM with Enterovirus A71 [4]; 0.008 µM with Enterovirus A71 [5]; 0.024 µM in the test with Enterovirus A71 [6]; 0.003 µM in the test on Enterovirus A71 [7]. Further, the IC50 in the test on Enterovirus A71 [8] is 0.033 µM; in the test on rhinovirus A2, above 25 µM; in the test with rhinovirus B14 it was above 25 µM; with Echovirus it was 1.3 µM; with Coxsackievirus [9], 0.019 µM; with Coxsackievirus [10] it was above 25 µM. In addition, the IC50 with Coxsackievirus [11] was above 25 µM; with Coxsackievirus [12] it was above 25 µM; in the test with Coxsackievirus [13], 1.25 µM; with Coxsackievirus [14] it was 4.85 µM; with Coxsackievirus [15] it was above 25 µM; in the test on Coxsackievirus [16] it was 6.92 µM. Also, the IC50 with Coxsackievirus [17] and in the test with Enterovirus D68 was above 25 µM throughout. This compound yielded a CC50 in test [2] above 25 µM.
With `C[C@@H](CCOc1ccc(-c2ccc(Cl)cc2)cc1)CCN1CCN(c2ccncc2)C1=O`, the IC50 is 0.033 µM in the test on Enterovirus A71 [1]; 0.17 µM with Enterovirus A71 [4]; 0.049 µM in the test on Enterovirus A71 [5]; 0.16 µM in the test on Enterovirus A71 [6]; 0.033 µM in the test on Enterovirus A71 [7]; 0.32 µM with Enterovirus A71 [8]. The IC50 in the test on rhinovirus A2 is above 25 µM; with rhinovirus B14 it was above 25 µM; in the test with Echovirus, 1.47 µM; in the test on Enterovirus, above 25 µM; with Coxsackievirus [9] it was 0.15 µM; with Coxsackievirus [10] it was above 25 µM. For the same compound, the IC50 in the test on Coxsackievirus [11] was above 25 µM; in the test with Coxsackievirus [12], above 25 µM; with Coxsackievirus [13] it was 2.05 µM; with Coxsackievirus [14], 2.08 µM; in the test on Coxsackievirus [15], above 25 µM; in the test on Coxsackievirus [18], above 25 µM. The IC50 in the test on Coxsackievirus [16] and in the test on Coxsackievirus [17] was above 25 µM throughout. In [2], this compound gave a half-maximal cytotoxic concentration (CC50) above 25 µM.
On to `O=C1N(CCCCCOc2ccc(-c3ccc(Cl)cc3)cc2)CCN1c1ccncc1`, for which the IC50 in the test with Enterovirus A71 [1] is 0.054 µM; in the test on Enterovirus A71 [19], 0.092 µM; in the test with Enterovirus A71 [20] it was 0.043 µM; in the test on Enterovirus A71 [21], 0.092 µM; in the test with Enterovirus A71 [22], 0.054 µM; in the test with Enterovirus A71 [23], 0.13 µM. The IC50 is above 25 µM with rhinovirus A2; above 25 µM in the test with rhinovirus B14; 0.39 µM in the test on Echovirus; above 25 µM in the test with Enterovirus; above 25 µM in the test with Coxsackievirus [10]; above 25 µM in the test with Coxsackievirus [11]. In addition, the 50% inhibitory concentration (IC50) was above 25 µM with Coxsackievirus [12]; 1.3 µM with Coxsackievirus [13]; above 25 µM in the test with Coxsackievirus [15]; above 25 µM in the test with Coxsackievirus [18]; above 25 µM in the test with Coxsackievirus [16]. For the same compound, the CC50 in [2] was above 25 µM.
